For test [1], the target named is T1, Muscarinic acetylcholine receptor M2 (Homo sapiens, UniProt P08172).
T1 sequence (P08172 whole entry): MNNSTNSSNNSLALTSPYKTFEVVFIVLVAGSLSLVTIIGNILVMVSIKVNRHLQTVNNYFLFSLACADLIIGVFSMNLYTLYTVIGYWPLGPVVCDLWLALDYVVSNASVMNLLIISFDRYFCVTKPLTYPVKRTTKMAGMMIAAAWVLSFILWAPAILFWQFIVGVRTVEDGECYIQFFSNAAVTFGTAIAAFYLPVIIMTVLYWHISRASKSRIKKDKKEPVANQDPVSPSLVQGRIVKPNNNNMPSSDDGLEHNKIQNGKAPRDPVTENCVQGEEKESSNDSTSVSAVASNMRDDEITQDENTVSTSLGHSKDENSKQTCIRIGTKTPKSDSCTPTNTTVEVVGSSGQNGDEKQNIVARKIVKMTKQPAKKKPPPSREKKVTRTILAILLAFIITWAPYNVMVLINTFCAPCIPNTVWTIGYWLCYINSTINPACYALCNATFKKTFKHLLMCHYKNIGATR
Nature of the test: Binding affinity to cloned human muscarinic M2 receptor expressed in CHO cells. The test is classed as cell-based. The essentials: (§1)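 Membranes from CHO cells stably expressing human hm2, hm4 or hm5 receptors, at 70, 50 and 25 µg/mL protein respectively. 0.2 nM [3H]NMS displaced by unlabelled ligand for 120 min at room temperature, in 25 mM sodium phosphate with 5 mM MgCl2, pH 7.4. Rapid filtration, then scintillation counting. Mean of at least three experiments.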

For test [2], the target named is T2, Muscarinic acetylcholine receptor M4 (Homo sapiens, UniProt P08173).
T2 sequence (P08173 whole entry): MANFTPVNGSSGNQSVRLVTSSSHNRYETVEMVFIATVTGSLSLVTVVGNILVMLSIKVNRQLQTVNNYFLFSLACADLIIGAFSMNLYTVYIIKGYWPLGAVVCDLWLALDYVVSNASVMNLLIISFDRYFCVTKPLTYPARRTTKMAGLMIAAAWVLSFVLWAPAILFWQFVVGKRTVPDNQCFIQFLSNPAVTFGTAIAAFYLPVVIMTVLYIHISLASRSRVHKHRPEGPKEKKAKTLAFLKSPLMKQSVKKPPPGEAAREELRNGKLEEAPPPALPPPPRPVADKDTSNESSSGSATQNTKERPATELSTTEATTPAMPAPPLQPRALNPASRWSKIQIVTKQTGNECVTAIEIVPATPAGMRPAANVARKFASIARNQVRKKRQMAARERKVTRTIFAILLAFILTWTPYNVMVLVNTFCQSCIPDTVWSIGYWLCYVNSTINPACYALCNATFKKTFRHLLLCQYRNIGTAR
Description: Binding affinity to cloned human muscarinic M4 receptor expressed in CHO cells. The test is classed as cell-based. The essentials:
as §1

Test [3] deals with T3, Muscarinic acetylcholine receptor M4 (Homo sapiens) (UniProt P08173).
T3 sequence (whole entry): T2 sequence (P08173 whole entry)
Description: Agonist potency at muscarinic M4 receptor in guinea pig lung strips. The test is classed as functional. As to conditions: Cavia porcellus, target entry is the homologue from another species. The essentials: (§2)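 Isolated guinea pig tissue contractions, measured against arecaidine propargyl ester control curves. Agonists: cumulative dose-response curve after a 30 min wash, responses as % of the control maximum. Antagonists: 60 min incubation, then a new agonist curve. Parallel time-control tissues were run. Values expressed as pD2 (-log ED50) with intrinsic activity, or as pKb (-log Kb).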

For test [4], the target named is Muscarinic acetylcholine receptor M3 (Homo sapiens, UniProt P20309). Description: Binding affinity to cloned human muscarinic M3 receptor expressed in CHO cells. The class given is cell-based.
Sequence of Muscarinic acetylcholine receptor M3 (P20309 whole entry): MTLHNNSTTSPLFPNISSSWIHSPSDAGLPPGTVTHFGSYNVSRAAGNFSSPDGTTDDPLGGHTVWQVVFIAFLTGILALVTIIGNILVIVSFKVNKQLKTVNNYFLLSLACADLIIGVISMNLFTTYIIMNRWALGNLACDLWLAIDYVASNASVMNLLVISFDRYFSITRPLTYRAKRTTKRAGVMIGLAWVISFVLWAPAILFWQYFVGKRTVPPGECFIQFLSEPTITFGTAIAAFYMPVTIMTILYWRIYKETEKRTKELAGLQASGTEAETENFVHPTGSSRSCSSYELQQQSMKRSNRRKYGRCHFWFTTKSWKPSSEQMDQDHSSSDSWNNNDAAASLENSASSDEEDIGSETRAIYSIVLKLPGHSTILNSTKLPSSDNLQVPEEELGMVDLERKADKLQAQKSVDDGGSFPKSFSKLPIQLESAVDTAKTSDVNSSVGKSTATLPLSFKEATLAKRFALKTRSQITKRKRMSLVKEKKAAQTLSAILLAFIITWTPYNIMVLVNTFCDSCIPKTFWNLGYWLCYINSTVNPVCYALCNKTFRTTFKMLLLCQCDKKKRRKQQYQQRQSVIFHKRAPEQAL
Test [5] has as its target T4, Muscarinic acetylcholine receptor M2 (Homo sapiens) (UniProt P08172).
T4 sequence (whole entry): T1 sequence (P08172 whole entry)
Nature of the test: Agonist potency at muscarinic M2 receptor in guinea pig atrium. The test is classed as functional, tissue-based. The settings on record: Cavia porcellus; Cardiac atrium; target entry is the homologue from another species. Summed up: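 Guinea pig left atria in PSS at 30 °C, paced by square-wave pulses (1 ms, 1 Hz, 5-10 V). Inotropic force recorded isometrically after 2 h equilibration, with cumulative dose-response curves to arecaidine propargyl ester as reference. Antagonists incubated 60 min after a 30 min wash, then the curve was repeated. Values given as pD2 with intrinsic activity, or as pKb.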

Test [6] addresses T5, Muscarinic acetylcholine receptor M5 (Homo sapiens, UniProt P08912).
T5 sequence (P08912 whole entry): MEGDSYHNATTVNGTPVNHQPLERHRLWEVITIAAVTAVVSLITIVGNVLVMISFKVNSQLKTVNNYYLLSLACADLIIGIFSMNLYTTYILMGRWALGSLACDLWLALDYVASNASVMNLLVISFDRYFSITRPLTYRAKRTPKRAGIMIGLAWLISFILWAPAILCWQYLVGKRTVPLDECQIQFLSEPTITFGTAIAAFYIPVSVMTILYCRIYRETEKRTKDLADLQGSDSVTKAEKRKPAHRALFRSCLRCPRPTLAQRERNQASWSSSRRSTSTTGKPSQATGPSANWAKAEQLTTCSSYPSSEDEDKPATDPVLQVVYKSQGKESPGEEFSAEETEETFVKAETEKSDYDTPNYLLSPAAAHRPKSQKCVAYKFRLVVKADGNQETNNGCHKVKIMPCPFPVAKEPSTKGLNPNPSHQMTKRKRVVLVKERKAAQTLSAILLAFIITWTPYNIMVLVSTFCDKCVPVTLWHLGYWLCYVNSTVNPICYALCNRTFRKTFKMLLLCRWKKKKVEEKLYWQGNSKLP
Description: Binding affinity to cloned human muscarinic M5 receptor expressed in CHO cells. The test is classed as cell-based. The essentials: as §1

The target of test [7] is Muscarinic acetylcholine receptor M3 (Cavia porcellus) (UniProt Q8VH26). Nature of the test: Agonist potency at muscarinic M3 receptor in guinea pig ileum. The class given is functional, tissue-based. The essentials:
as §2

For test [8], the target named is T6, Muscarinic acetylcholine receptor M1 (Homo sapiens) (UniProt P11229).
T6 sequence (whole entry): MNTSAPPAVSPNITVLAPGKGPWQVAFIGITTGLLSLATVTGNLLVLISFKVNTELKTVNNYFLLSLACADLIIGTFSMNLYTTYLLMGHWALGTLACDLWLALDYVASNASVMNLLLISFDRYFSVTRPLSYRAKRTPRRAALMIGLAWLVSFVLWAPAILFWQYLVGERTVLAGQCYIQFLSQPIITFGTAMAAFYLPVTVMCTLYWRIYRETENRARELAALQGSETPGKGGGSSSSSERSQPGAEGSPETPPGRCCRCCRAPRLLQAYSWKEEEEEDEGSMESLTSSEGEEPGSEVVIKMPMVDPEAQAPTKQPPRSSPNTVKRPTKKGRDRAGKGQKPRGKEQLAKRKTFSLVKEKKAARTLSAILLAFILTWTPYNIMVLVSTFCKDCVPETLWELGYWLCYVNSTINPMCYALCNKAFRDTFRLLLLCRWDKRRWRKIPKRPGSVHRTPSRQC
Description: Agonist potency at muscarinic M1 receptor in rabbit vas deferens. The test is classed as functional, tissue-based. As to conditions: Oryctolagus cuniculus, target entry is the homologue from another species. The essentials:
(§3)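 Field-stimulated (0.1 ms, 2 Hz, 10-15 V), contractions recorded isometrically after 1 h equilibration. Cumulative dose-response curves against p-Cl-McN-A-343 reference. Antagonists incubated 60 min before the repeat curve. Reported as pD2 (-log ED50) with intrinsic activity, or as pKb.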

Test [9] concerns the target T7, Muscarinic acetylcholine receptor M1 (Homo sapiens, UniProt P11229).
T7 sequence (P11229 whole entry): T6 sequence (whole entry)
Description: Binding affinity to cloned human muscarinic M1 receptor expressed in CHO cells. The test is classed as cell-based.

In test [10] the target is T3, Muscarinic acetylcholine receptor M4 (Homo sapiens). Nature of the test: Antagonist affinity at muscarinic M4 receptor in guinea pig lung strips. The test is classed as functional. The settings on record: Cavia porcellus, target entry is the homologue from another species. The essentials:
as §2

The target of test [11] is Muscarinic acetylcholine receptor M3 (Cavia porcellus) (UniProt Q8VH26). Description: Efficacy of agonist at muscarinic M3 receptor in guinea pig ileum as ratio of Ka/ED50. The test is classed as functional, tissue-based. The essentials:
(§4)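 Functional affinity constants (Ka) obtained in the atrium and ileum preparations. Full agonists: Furchgott-Bursztyn method. Partial agonists: Waud method, comparing their concentration-response curves with arecaidine propargyl ester, with equieffective concentrations read graphically. Ka was then related to ED50.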

Test [12] has as its target T6, Muscarinic acetylcholine receptor M1 (Homo sapiens). Description: Antagonist affinity at muscarinic M1 receptor in rabbit vas deferens. The test is classed as functional, tissue-based. The settings on record: Oryctolagus cuniculus, target entry is the homologue from another species. Summed up:
as §3

The target in test [13] is T4, Muscarinic acetylcholine receptor M2 (Homo sapiens). Description: Efficacy of agonist at muscarinic M2 receptor in guinea pig atrium as ratio of Ka/ED50. The test is classed as functional, tissue-based. As to conditions: Cavia porcellus; Cardiac atrium; target entry is the homologue from another species. The essentials: as §4
Test [14] deals with Muscarinic acetylcholine receptor M3 (Cavia porcellus) (UniProt Q8VH26). Description: Antagonist affinity at muscarinic M3 receptor in guinea pig ileum. The class given is functional, tissue-based. Summed up: as §2
Sequence of Muscarinic acetylcholine receptor M3 (Cavia porcellus) (Q8VH26 1-587): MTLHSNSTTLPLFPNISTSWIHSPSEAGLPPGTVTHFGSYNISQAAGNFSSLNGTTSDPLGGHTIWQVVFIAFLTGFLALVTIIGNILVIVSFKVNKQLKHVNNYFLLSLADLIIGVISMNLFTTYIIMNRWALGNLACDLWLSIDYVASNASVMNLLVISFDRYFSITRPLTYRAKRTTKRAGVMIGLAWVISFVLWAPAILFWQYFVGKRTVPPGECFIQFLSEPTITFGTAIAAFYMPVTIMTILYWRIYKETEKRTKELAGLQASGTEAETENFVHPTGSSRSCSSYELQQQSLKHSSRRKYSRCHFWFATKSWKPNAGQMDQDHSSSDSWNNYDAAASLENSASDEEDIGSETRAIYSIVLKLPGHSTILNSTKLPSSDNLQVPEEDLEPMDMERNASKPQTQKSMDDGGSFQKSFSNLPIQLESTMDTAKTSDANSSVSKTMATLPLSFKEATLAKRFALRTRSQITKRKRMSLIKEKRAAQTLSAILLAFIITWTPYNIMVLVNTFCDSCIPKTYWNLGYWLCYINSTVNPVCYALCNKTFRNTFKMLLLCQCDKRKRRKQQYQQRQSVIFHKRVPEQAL

Some results are limits rather than exact numbers.

6 compounds from ChEMBL document CHEMBL1138195, “Highly chiral muscarinic ligands: the discovery of (2S,2'R,3'S,5'R)-1-methyl-2-(2-methyl-1,3-oxathiolan-5-yl)pyrrolidine 3-sulfoxide methyl iodide, a potent, functionally selective, M2 partial agonist” (J Med Chem, 2006) can be followed below.

A word on the Ki: it is the dissociation constant of the complex between target and ligand, obtained from inhibition or displacement. Read a low Ki as a stronger hold on the target. On to `C#CCOC(=O)C1=CCCN(C)C1` [ARECAIDINE PROPARGYL ESTER], for which the inhibition constant Ki in [1] was 0.0871 µM; in [2] it was 0.977 µM; in test [4], 0.851 µM; in [6] it was 0.933 µM; in test [9], 1.23 µM. Moreover, the pD2 in test [3] is 5.56; in test [5] it was 8.67; in [7], 7.64; in test [8], 7.14. The Activity in test [5] and in test [7] was 1 throughout.
One may read the pKb as −log10 of the Kb, conventionally taken in molar units. A higher pKb goes with a low Kb. Turning to `C[C@@H]1O[C@H]([C@@H]2CCC[N+]2(C)C)C[S@@+]1[O-]`, the Ki in [1] was 15.5 µM; in [2] it was 46.8 µM; in [4], 33.9 µM; in test [6], 33.9 µM; in test [9], 93.3 µM. For the same compound, the pKb in [10] and in test [12] was less than 5 in each case. The Ratio in [11] turned out to be 1; in [13], 58. For the same compound, the results for the -logKa in [5] and in [7] were 4.64 and 4.59, respectively. Also, the Activity in [5] turned out to be 0.56; in [7] it was 0.54. The values for the pD2 in test [5] and in test [7] were 6.37 and 4.62, respectively.
Regarding `C[C@H]1O[C@@H](C[N+](C)(C)C)C[S+]1[O-]` (single isomer, unassigned; (-)), the figures for the Ratio in test [11] and in test [13] were 37 and 28, respectively. The -logKa in test [5] was 5.22; in [7], 5.38. Besides, the figures for the pD2 in test [5] and in test [7] were 6.66 and 6.95, respectively.
In the case of `C[C@@H]1O[C@H]([C@H]2CCC[N+]2(C)C)C[S@@+]1[O-]`, the Ki is 9.33 µM in test [1]; greater than 100 µM in [2]; greater than 100 µM in test [4]; greater than 100 µM in test [6]; greater than 100 µM in test [9]. Further, the pKb in test [10] and in test [12] was less than 5 throughout. The figures for the Ratio in test [11] and in test [13] were 7 and 12, respectively. Besides, the values for the -logKa in test [5] and in test [7] were 5.11 and 4.87, respectively. Besides, the Activity in test [5] turned out to be 0.58; in test [7] it was 1. Further, the pD2 is 6.11 in test [5] and 5.58 in [7].
For `C[N+](C)(C)CC#CCOC(=O)Nc1ccc(Cl)cc1`, the inhibition constant Ki in test [1] was 3.24 µM; in test [2], 9.12 µM; in test [4], 2.4 µM; in test [6], 3.8 µM; in test [9] it was 1.95 µM. The pD2 in [8] was found to be 6.33.
On to `C[C@@H]1O[C@H]([C@@H]2CCC[N+]2(C)C)C[S@+]1[O-]`, for which the pKb in test [14], in [10] and in test [12] was less than 5 throughout. In addition, the Ki was 51.3 µM in [1]; greater than 100 µM in test [2]; greater than 100 µM in test [4]; greater than 100 µM in test [6]; greater than 100 µM in test [9]. In [5], this compound returned a -logKa of 6.13. Also, the Activity in test [5] was 0.41; in test [7], 0. Further, the pD2 in test [5] was 7.65. The Ratio in test [13] amounted to 84.
